Data reported in publication PMC10325562 (Circulation, 2023).
“Also recorded” adds a separate entry of the source. Like-named read-outs stand apart in the source and are kept apart here.

Tests used:
[1] = system: monkeys; experiment: Safety pharmacology and 1-month repeat-dose toxicity studies, monkeys; assay type: in vivo; details: safety pharmacology and 1-month repeat-dose toxicity
[2] = system: rats; experiment: Safety pharmacology and 1-month repeat-dose toxicity studies, rats; assay type: in vivo; details: safety pharmacology and 1-month repeat-dose toxicity
[3] = Passive permeability in MDCKII cells; details: MDCK, pH 7.4
[4] = Study-003 multiple oral dose plasma pharmacokinetics; assay type: in vivo, human; details: for Accumulation ratio (Day 14/Day 1) AUC0-24 / Accumulation ratio (Day 14/Day 1) C24 / Accumulation ratio (Day 14/Day 1) Cmax: (90% CI); for level at time molar at 24 h: both, plasma, po; for level at time molar at 24 h / AUC(0-t) / Cmax / Tmax / half-life: human; for AUC(0-t) / Cmax / Tmax / half-life: in vivo
[5] = Standard genotoxicity/mutagenicity assessments
[6] = Study-001 single oral dose plasma pharmacokinetics; assay type: in vivo, human; details: 200 mg single dose
[7] = Study-001 safety and tolerability; assay type: in vivo, human
Procedure, shortened: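 Single-center, randomized, double-blind, placebo-controlled, single-ascending oral dose study in healthy males aged 18–50. The test compound was given alone, with Labrasol or with sodium caprate. Dosing was fasted except one group after a high-fat breakfast. Escalations were ≥4 days apart, with ≥7-day washout per participant and safety review through ≥24 h. Monitoring covered AEs, physical exam, laboratory safety, 12-lead ECG and vital signs.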

[8] = target: PCSK9 in human plasma (Homo sapiens, UniProt Q8NBP7); experiment: In vitro titration of PCSK9 in human plasma; assay type: binding
Chain of PCSK9 in human plasma (Q8NBP7 153-692): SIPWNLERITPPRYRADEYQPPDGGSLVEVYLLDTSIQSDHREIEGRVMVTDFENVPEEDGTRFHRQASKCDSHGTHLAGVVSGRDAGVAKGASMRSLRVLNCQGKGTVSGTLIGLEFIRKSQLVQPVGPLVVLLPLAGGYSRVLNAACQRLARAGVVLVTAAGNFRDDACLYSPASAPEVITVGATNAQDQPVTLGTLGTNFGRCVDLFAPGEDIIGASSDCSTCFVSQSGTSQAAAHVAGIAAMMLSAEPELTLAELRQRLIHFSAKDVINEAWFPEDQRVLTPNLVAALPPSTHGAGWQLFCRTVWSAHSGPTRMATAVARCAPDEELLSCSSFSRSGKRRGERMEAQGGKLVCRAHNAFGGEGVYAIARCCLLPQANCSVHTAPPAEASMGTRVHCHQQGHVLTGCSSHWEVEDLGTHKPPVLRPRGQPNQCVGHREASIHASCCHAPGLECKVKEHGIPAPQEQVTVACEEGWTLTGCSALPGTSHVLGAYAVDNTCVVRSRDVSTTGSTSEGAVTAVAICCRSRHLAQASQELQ
Procedure, shortened: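 Pooled EDTA-anticoagulated plasma (human, n=20 donors; or cynomolgus monkey) spiked with test compound at 0, 0.3, 1, 3, 5, 10, 50, 100, 500 and 1000 nM, from 0.1 mM DMSO stocks. Incubated 30 min at 25°C. Target engagement measured on 50 μL aliquots by affinity capture, enzymatic digestion and LC-MS/MS.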

[9] = Solubility; assay type: physicochemical
[10] = Oral bioavailability in cynomolgus monkeys with permeation enhancer; assay type: in vivo; details: formulated with an established PE
[11] = Study-003 safety and tolerability; assay type: in vivo, human
[12] = 10 mg once daily 30 min post-meal + 360 mg sodium caprate, n=6
[13] = 10 mg once daily fasted + 360 mg sodium caprate, n=8
[14] = 20 mg once daily fasted + 360 mg sodium caprate, n=9

## COc1ccc(C[C@@H]2NC(=O)[C@H]([C@@H](C)O)NC(=O)[C@@H]3[C@@H]4CCN3C(=O)[C@@H]3Cc5cn(c6ccc(F)cc56)CCCCCCN(Cc5ccc(cc5)CCNC(=O)[C@]5(C)CCCN5C2=O)C(=O)CCC(=O)N[C@@H](C)C(=O)N[C@H](CNC(=O)CCCCC[N+](C)(C)C)C(=O)N[C@@H](Cc2cccc(c2)CNC(=O)CO4)C(=O)N3)cc1 [MK-0616]
[1]
  Tolerability: well tolerated
[2]
  Tolerability: well tolerated
[3]
  Papp: 0.71 ×10⁻⁶ cm/s
[4]; [12]
  Accumulation ratio (Day 14/Day 1) AUC0-24: 1.90 (1.42, 2.55) h•nmol/L
  Accumulation ratio (Day 14/Day 1) C24: 2.01 (1.51, 2.67) nmol/L
  Accumulation ratio (Day 14/Day 1) Cmax: 1.60 (1.17, 2.21) nmol/L
[4]; [13]
  Accumulation ratio (Day 14/Day 1) AUC0-24: 1.46 (1.13, 1.88) h•nmol/L
  Accumulation ratio (Day 14/Day 1) C24: 1.32 (1.03, 1.70) nmol/L
  Accumulation ratio (Day 14/Day 1) Cmax: 1.51 (1.15, 1.99) nmol/L
[4]; 10 mg vs same dose fasting
  Delay of Day 14 Tmax by low-fat breakfast 30 minutes prior to dose: approximately 6 hours
[4]; [14]
  Accumulation ratio (Day 14/Day 1) AUC0-24: 1.97 (1.54, 2.54) h•nmol/L
  Accumulation ratio (Day 14/Day 1) C24: 1.81 (1.42, 2.31) nmol/L
  Accumulation ratio (Day 14/Day 1) Cmax: 2.04 (1.56, 2.68) nmol/L
[4]; all doses evaluated in Study-003
  Plasma accumulation: approximately 2 fold
[4]; 20 mg once daily, C24, Day 14, 20 mg once daily fasted + 360 mg sodium caprate, n=9, footnote: median (min, max)
  level at time molar at 24 h: 11.1 nM
[4]; 20 mg, C24, Day 1, 20 mg once daily fasted + 360 mg sodium caprate, n=9, geometric mean (95% CI)
  level at time molar at 24 h: 6.13 nM
[4]; AUC0-24, Day 1, 20 mg once daily fasted + 360 mg sodium caprate, statin-treated, n=9, geometric mean (95% CI)
  AUC(0-t): 0.142 µM·h
[4]; AUC0-24, Day 14, 20 mg once daily fasted + 360 mg sodium caprate, n=9, geometric mean (95% CI)
  AUC(0-t): 0.28 µM·h
[4]; Day 1, 20 mg once daily fasted + 360 mg sodium caprate, n=9, geometric mean (95% CI)
  Cmax: 7.87 nM
[4]; Day 14, 20 mg once daily fasted + 360 mg sodium caprate, n=9, geometric mean (95% CI)
  Cmax: 16.1 nM
[4]; Day 14, all fasted doses
  Tmax: < 2 h
[4]; Day 14, 20 mg once daily fasted + 360 mg sodium caprate, n=9, median (min, max)
  Tmax: 1.8 h
[4]; t1/2, Day 14, 20 mg once daily fasted + 360 mg sodium caprate, n=9, geometric mean (% geometric CV)
  half-life: 244 h
[4]; t1/2, range, Day 14, across dose regimens
  half-life: 178 to 244 h
[4]; once daily dosing, all dosing regimens
  Time to steady state: by the end of the first week; also recorded: after 1 week
[5]
  Genotoxicity / mutagenicity: not genotoxic or mutagenic
[6]
  Fold lower Cmax in the absence of 1,800 mg Labrasol vs same dose in the PE: > 5 fold
[7]; Study-001
  Deaths or serious AEs: No deaths or serious AEs
[7]; Study-001, n=28 of n=51 administered MK-0616
  Participants with ≥1 AE: 54.9%
[7]; Study-001, single-dose oral administration
  Tolerability: generally well tolerated
[8]
  IC50: 2.5 nM
[9]
  solubility: 7800 µg/mL
[9]; pH 7
  solubility: > 7000 µg/mL
[10]
  Oral bioavailability: demonstrated oral bioavailability
[11]; Study-003
  Deaths or serious AEs: No deaths or serious AEs
[11]; Study-003, 14 days of daily oral dosing
  Tolerability: generally well tolerated
[11]; Study-003, n=1
  Drug-related AE: dizziness: 3.2%
  Drug-related AE: dry mouth: 3.2%
  Drug-related AE: dyspepsia: 3.2%
  Drug-related AE: flushing: 3.2%
  Drug-related AE: hunger: 3.2%
  Drug-related AE: insomnia: 3.2%
[11]; Study-003, n=2
  Drug-related AE: gastroesophageal reflux disease: 6.5%
[11]; Study-003, n=7 of 31
  Participants with 1 or more drug-related AEs: 22.6%
[11]; Study-003, n=21 of n=31 administered MK-0616
  Participants with 1 or more AEs: 67.7%
